Data published in ChEMBL document CHEMBL4706631, “Potent and Selective Mitogen-Activated Protein Kinase Kinase 1/2 (MEK1/2) Heterobifunctional Small-molecule Degraders” (J Med Chem, 2020).
Activity calls are given as the source filed them. The calls are words filed in the database; no cut-off is given here.

Experiments:
HT-29 [1] = assay: Inhibition of ERK phosphorylation in human HT-29 cells incubated for 24 hrs by Western blot analysis; format: cell-based
HT-29 [2] = assay: Inhibition of ERK phosphorylation in human HT-29 cells pre-incubated with PD0325901 for 2 hrs followed by compound addition at 0.3 uM and further incubated for 8 hrs by Western blot analysis; format: cell-based
HT-29 [3] = assay: Inhibition of ERK phosphorylation in human HT-29 cells pre-incubated with POMA for 2 hrs followed by compound addition at 0.3 uM and further incubated for 8 hrs by Western blot analysis; format: cell-based
HT-29 [4] = assay: Inhibition of ERK phosphorylation in human HT-29 cells pre-incubated with MG132 for 2 hrs followed by compound addition at 0.3 uM and further incubated for 8 hrs by Western blot analysis; format: cell-based
HT-29 [5] = assay: Inhibition of ERK phosphorylation in human HT-29 cells pre-incubated with MLN4924 for 2 hrs followed by compound addition at 0.3 uM and further incubated for 8 hrs by Western blot analysis; format: cell-based
HT-29 [6] = assay: Inhibition of colony formation in human HT-29 cells at 30 to 300 nM incubated for 10 days by crystal violet staining based assay; format: functional, cell-based; conditions: dose 30-300 nM, time 10.0 day
How it was run: (§1)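 HT-29 clonogenic assay: cells were exposed to compounds for 10 days, then fixed and stained with crystal violet. Two independent experiments.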

HT-29 [7] = assay: Inhibition of ERK phosphorylation in human HT-29 cells at 0.3 uM and further incubated for 8 hrs by Western blot analysis
NCI-H3122 [8] = assay: Antiproliferative activity against human NCI-H3122 cells at 0.014 to 3.33 uM incubated for 3 days by WST8 assay; format: functional, cell-based; conditions: dose 0.014-3.33 µM, time 3.0 day
How it was run: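 NCI-H3122 cells were exposed to serial compound dilutions for 3 days, with WST-8 live-cell readout. Each concentration was run in triplicate. Student's t-test per concentration versus DMSO.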

HT-29 [9] = assay: Antiproliferative activity against human HT-29 cells at 0.00017 to 10 uM in presence of 100 nM PLX4032 incubated for 3 days by WST-8 assay; format: functional, cell-based; conditions: dose 0.00017-10 µM, time 3.0 day
How it was run: (§2)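 Cells grown in DMEM, RPMI-1640 or EMEM with 10% FBS and penicillin/streptomycin. They were exposed for 3 days to a dilution series of degrader combined with fixed PLX4032 (100 nM) or ZSTK474 (400 nM). Live-cell signal was read by WST-8. Triplicate points, mean ± SD of three independent experiments. Student's t-test per concentration versus DMSO.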

[10] = Toxicity in Swiss albino mouse assessed as induction of adverse events at 50 mg/kg, ip administered as single dose and measured up to 8 hrs; format: organism-based; conditions: in vivo
[11] = Toxicity in Swiss albino mouse assessed as effect on clinical signs at 50 mg/kg, ip administered as single dose and measured up to 8 hrs; format: organism-based; conditions: in vivo
[12] = Drug level in Swiss albino mouse plasma at 50 mg/kg, ip administered as single dose and measured up to 8 hrs by LC-MS/MS analysis; format: ADME, organism-based; conditions: in vivo
[13] = Toxicity in Swiss albino mouse assessed as drug tolerability at 50 mg/kg, ip administered as single dose and measured up to 8 hrs; format: organism-based; conditions: in vivo
SK-MEL-28 [14] = assay: Antiproliferative activity against human SK-MEL-28 cells at 0.00017 to 10 uM in presence of 400 nM ZSTK474 incubated for 3 days by WST-8 assay; format: functional, cell-based; conditions: dose 0.00017-10 µM, time 3.0 day; how it was run: as §2
HT-29 [15] = assay: Antiproliferative activity against human HT-29 cells at 0.00017 to 10 uM in presence of 400 nM ZSTK474 incubated for 3 days by WST-8 assay; format: functional, cell-based; conditions: dose 0.00017-10 µM, time 3.0 day; how it was run: as §2
SK-MEL-28 [16] = assay: Antiproliferative activity against human SK-MEL-28 cells at 0.00017 to 10 uM in presence of 100 nM PLX4032 incubated for 3 days by WST-8 assay; format: functional, cell-based; conditions: dose 0.00017-10 µM, time 3.0 day; how it was run: as §2
SK-MEL-28 [17] = assay: Inhibition of ERK phosphorylation in human SK-MEL-28 cells at 0.0001 to 3 uM incubated for 24 hrs by Western blot analysis; format: cell-based; conditions: dose 0.0001-3 µM
HT-29 [18] = assay: Inhibition of ERK phosphorylation in human HT-29 cells pre-incubated with PD0325901 for 2 hrs followed by compound addition at 0.1 uM and further incubated for 8 hrs by Western blot analysis; format: cell-based
HT-29 [19] = assay: Inhibition of ERK phosphorylation in human HT-29 cells pre-incubated with VH032 for 2 hrs followed by compound addition at 0.1 uM and further incubated for 8 hrs by Western blot analysis; format: cell-based
HT-29 [20] = assay: Inhibition of ERK phosphorylation in human HT-29 cells pre-incubated with MG-132 for 2 hrs followed by compound addition at 0.1 uM and further incubated for 8 hrs by Western blot analysis; format: cell-based
HT-29 [21] = assay: Inhibition of ERK phosphorylation in human HT-29 cells pre-incubated with MLN4924 for 2 hrs followed by compound addition at 0.1 uM and further incubated for 8 hrs by Western blot analysis; format: cell-based
HT-29 [22] = assay: Inhibition of colony formation in human HT-29 cells at 10 to 100 nM incubated for 10 days by crystal violet staining based assay; format: functional, cell-based; conditions: dose 10-100 nM, time 10.0 day; how it was run: as §1
SU-DHL-1 [23] = assay: Inhibition of ERK phosphorylation in human SU-DHL-1 cells at 0.3 to 3 uM and incubated for 24 hrs by Western blot analysis; format: cell-based; conditions: dose 0.3-3 µM
How it was run: (§3)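 H3122 and SU-DHL-1 cells were treated with compounds, and MEK1/2, pMEK and pERK were assessed by Western blot of lysates.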

NCI-H3122 [24] = assay: Inhibition of ERK phosphorylation in human NCI-H3122 cells at 0.3 to 3 uM and incubated for 24 hrs by Western blot analysis; format: cell-based; conditions: dose 0.3-3 µM; how it was run: as §3
HT-29 [25] = assay: Inhibition of ERK phosphorylation in human HT-29 cells pre-incubated for 2 hrs followed by compound addition at 0.1 uM and further incubated for 8 hrs by Western blot analysis
HT-29 [26] = assay: Antiproliferative activity against human HT-29 cells incubated for 3 days by WST8 assay; format: functional; conditions: HT-29, 72 h, time 3 day
SK-MEL-28 [27] = assay: Antiproliferative activity against human SK-MEL-28 cells incubated for 3 days by WST8 assay; format: functional; conditions: SK-MEL-28, 72 h, time 3 day
HT-29 [28] = assay: Inhibition of ERK phosphorylation in human HT-29 cells at 0.3 to 3 uM incubated for 24 hrs by Western blot analysis; format: cell-based; conditions: dose 0.3-3 µM
HT-29 [29] = assay: Effect on global proteome expression in human HT-29 cells at 0.1 uM incubated for 8 hrs by mass spectrometry analysis based global proteome analysis; format: functional, cell-based
How it was run: (§4)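 HT-29 cells were treated 8 h (0.1% DMSO vehicle) and then lysed in 8 M urea/100 mM Tris pH 8.0 with sonication. Proteins were reduced with 5 mM DTT, alkylated with 15 mM IAA and digested overnight with trypsin (1:100). Peptides were analysed on a 130 min nanoLC gradient by Q Exactive HF-X data-dependent MS (top-20 HCD). Run in duplicate.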

SU-DHL-1 [30] = assay: Antiproliferative activity against human SU-DHL-1 cells incubated for 3 days by WST8 assay; format: functional; conditions: SU-DHL-1, 72 h, time 3 day
HT-29 [31] = assay: Effect on global proteome expression in human HT-29 cells at 0.3 uM incubated for 8 hrs by mass spectrometry analysis based global proteome analysis; format: functional, cell-based; how it was run: as §4

In the case of `O=C1CCC(N2C(=O)c3ccc(NCCOCCOCCOCCOCCOCCNCCCONC(=O)c4ccc(F)c(F)c4Nc4ccc(I)cc4F)cc3C2=O)C(=O)N1` (stereo not drawn), the inhibition (HT-29 [1]) is reported as “Dose-dependent effect”, the inhibition (HT-29 [2]) is reported as “Active” and the inhibition (HT-29 [3]) is reported as “inactive”. For the same compound, the inhibition (HT-29 [4]) was “inactive”, the inhibition (HT-29 [5]) was “inactive” and the inhibition (HT-29 [6]) was “Active”. The inhibition (HT-29 [7]) was “inactive”.
For `Cc1ncsc1-c1ccc([C@H](C)NC(=O)[C@@H]2C[C@@H](O)CN2C(=O)[C@@H](NC(=O)CCCCCCCCCCCNCCCCONC(=O)c2ccc(F)c(F)c2Nc2ccc(I)cc2F)C(C)(C)C)cc1`, the Activity (NCI-H3122 [8]) was “Active”, the Activity (HT-29 [9]) was “Active” and the Activity [10] was “Non-Toxic”. For the same compound, the Activity [11] was “Non-Toxic”, the Drug uptake [12] was “Active” and the Activity [13] was “Non-Toxic”. The Activity (SK-MEL-28 [14]) was “Active”, the Activity (HT-29 [15]) was “Active” and the Activity (SK-MEL-28 [16]) was “Active”. The inhibition (HT-29 [1]) was “Dose-dependent effect”, the inhibition (SK-MEL-28 [17]) was “Active” and the inhibition (HT-29 [18]) was “Active”. The inhibition (HT-29 [19]) was “inactive”, the inhibition (HT-29 [20]) was “inactive” and the inhibition (HT-29 [21]) was “inactive”. The inhibition (HT-29 [22]) was “Active”, the inhibition (SU-DHL-1 [23]) was “Active” and the inhibition (NCI-H3122 [24]) was “Active”. The inhibition (HT-29 [25]) was “inactive”.
With `Cc1ncsc1-c1ccc([C@H](C)NC(=O)[C@@H]2C[C@@H](O)CN2C(=O)[C@@H](NC(=O)CCCCCCCCCCNCCCONC(=O)c2ccc(F)c(F)c2Nc2ccc(I)cc2F)C(C)(C)C)cc1` the GI50 (HT-29 [26]) was 130 nM and the GI50 (SK-MEL-28 [27]) was 83 nM.
For `Cc1ncsc1-c1ccc([C@H](C)NC(=O)[C@H]2C[C@H](O)CN2C(=O)[C@@H](NC(=O)CCCCCCCCCCCNCCCCONC(=O)c2ccc(F)c(F)c2Nc2ccc(I)cc2F)C(C)(C)C)cc1`, the Activity (NCI-H3122 [8]) was “inactive”, the inhibition (HT-29 [28]) was “inactive” and the Activity (HT-29 [29]) was “inactive”. The inhibition (HT-29 [22]) was “inactive”, the inhibition (SU-DHL-1 [23]) was “inactive” and the inhibition (NCI-H3122 [24]) was “inactive”.
Compound `Cc1ncsc1-c1ccc([C@H](C)NC(=O)[C@@H]2C[C@@H](O)CN2C(=O)[C@@H](NC(=O)COCCOCCOCCNC(=O)CCc2ccc(S(=O)(=O)Nc3cc(C)c(=O)n(C)c3Nc3ccc(I)cc3F)cc2)C(C)(C)C)cc1` has a GI50 (SU-DHL-1 [30]) of 2400 nM.
With `CN1C(=O)CCC(N2C(=O)c3ccc(NCCOCCOCCOCCOCCOCCNCCCONC(=O)c4ccc(F)c(F)c4Nc4ccc(I)cc4F)cc3C2=O)C1=O` (stereo not drawn) the inhibition (HT-29 [28]) was “inactive”, the Activity (HT-29 [31]) was “inactive” and the inhibition (HT-29 [6]) was “inactive”.
For `Cc1ncsc1-c1ccc([C@H](C)NC(=O)[C@@H]2C[C@@H](O)CN2C(=O)[C@@H](NC(=O)CCCCCCCCCCN(C)CCCONC(=O)c2ccc(F)c(F)c2Nc2ccc(I)cc2F)C(C)(C)C)cc1`, the Activity (NCI-H3122 [8]) was “Active”, the Activity [10] was “Non-Toxic” and the Activity [11] was “Non-Toxic”. The Drug uptake [12] was “Active”, the Activity [13] was “Non-Toxic” and the inhibition (HT-29 [1]) was “Dose-dependent effect”. For the same compound, the inhibition (SK-MEL-28 [17]) was “Active”, the inhibition (HT-29 [18]) was “Active” and the inhibition (HT-29 [19]) was “inactive”. For the same compound, the inhibition (HT-29 [20]) was “inactive”, the inhibition (HT-29 [21]) was “inactive” and the inhibition (HT-29 [22]) was “Active”. The inhibition (SU-DHL-1 [23]) was “Active”, the inhibition (NCI-H3122 [24]) was “Active” and the inhibition (HT-29 [25]) was “inactive”.
